How the values were obtained:
[1] = biological target: T1, Proteasome Macropain subunit MB1 (Homo sapiens) (UniProt P28074); experiment: Inhibition of human chymotrypsin-like activity of 20S constitutive proteasome at 10 uM using Suc-LLVY-AMC as substrate preincubated for 15 mins followed by substrate addition by fluorescence assay relative to control
T1 sequence (whole entry): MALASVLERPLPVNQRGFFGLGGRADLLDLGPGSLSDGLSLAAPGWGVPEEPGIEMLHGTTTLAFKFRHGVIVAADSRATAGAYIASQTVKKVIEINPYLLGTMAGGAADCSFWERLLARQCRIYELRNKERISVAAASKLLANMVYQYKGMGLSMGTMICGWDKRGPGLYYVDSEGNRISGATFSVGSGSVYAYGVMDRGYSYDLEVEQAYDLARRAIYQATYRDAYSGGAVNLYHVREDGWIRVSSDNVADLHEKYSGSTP

[2] = biological target: T2, Proteasome Macropain subunit MB1 (Homo sapiens, UniProt P28074); experiment: Inhibition of human chymotrypsin-like activity of 20S constitutive proteasome using Suc-LLVY-AMC as substrate preincubated for 15 mins followed by substrate addition by fluorescence assay
T2 sequence (P28074 whole entry): T1 sequence (whole entry)

[3] = Stability in human liver microsomes at 1 uM measured after 30 mins in presence of NADPH by LC-MS/MS analysis; assay type: ADME, Microsome; conditions: 0.5 h
Outline: (§1)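 Pooled human liver microsomes at 1.0 mg/mL protein in 0.1 M phosphate buffer saline pH 7.4 with 1 mM NADPH, preincubated 5 min at 37 °C. Reaction started by adding test compound at 1 μM, then incubated 0, 10, 20 or 30 min. Compound disappearance monitored.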

[4] = biological target: T3, Proteasome subunit beta type-8 (Homo sapiens, UniProt P28062); experiment: Inhibition of 20S immunoproteasome LMP7 (unknown origin) using Ac-ANW-AMC as substrate preincubated for 15 mins followed by substrate addition by fluorescence assay
T3 sequence (P28062 whole entry): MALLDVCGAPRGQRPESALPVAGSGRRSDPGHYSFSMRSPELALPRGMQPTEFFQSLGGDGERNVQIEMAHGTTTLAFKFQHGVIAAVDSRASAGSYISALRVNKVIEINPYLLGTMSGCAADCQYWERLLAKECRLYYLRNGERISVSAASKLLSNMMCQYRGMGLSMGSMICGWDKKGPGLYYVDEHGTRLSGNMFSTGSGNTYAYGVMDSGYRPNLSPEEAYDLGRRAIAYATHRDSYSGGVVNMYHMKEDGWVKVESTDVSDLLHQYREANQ

[5] = system: HepG2; experiment: Antiproliferative activity against human HepG2 cells after 72 hrs by MTT assay; assay type: functional, cell-based; conditions: HepG2, 72 h
Outline: (§2)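 Cells kept at 37 °C, 5% CO2; HGC27 in RPMI-1640 and HepG2 in IMDM, each with 10% FBS and penicillin/streptomycin. Seeded at 1×10⁵ cells/well, then exposed to graded compound concentrations or 0.2% DMSO for 72 h. MTT (5 mg/mL) added for 4 h, formazan dissolved in DMSO, absorbance read at 570 nm. Inhibition = (A_control − A_sample)/A_control; IC50 from variable-slope sigmoidal fit.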

[6] = system: HGC-27; experiment: Antiproliferative activity against human HGC27 cells after 72 hrs by MTT assay; assay type: functional, cell-based; conditions: HGC-27, 72 h; outline: as §2
[7] = system: RPMI-8226; experiment: Antiproliferative activity against human RPMI8226 cells after 72 hrs by MTS/PMS assay; assay type: functional, cell-based; conditions: RPMI-8226, 72 h
Outline: (§3)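 Cells kept at 37 °C, 5% CO2; RPMI 8226 and MM.1S in RPMI-1640, MV-4-11 in IMDM, each with 10% FBS and penicillin/streptomycin. Seeding per well: RPMI 8226 5×10³, MM.1S 3×10⁴, MV-4-11 8×10³. Graded compound concentrations or 0.2% DMSO for 72 h. MTS/PMS added for 2-4 h at 37 °C, OD read at 490 nm minus 690 nm background. IC50 from variable-slope sigmoidal fit.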

[8] = system: MM1.S; experiment: Antiproliferative activity against human MM1S cells after 72 hrs by MTS/PMS assay; assay type: functional, cell-based; outline: as §3
[9] = system: MV4-11; experiment: Antiproliferative activity against human MV4-11 cells after 72 hrs by MTS/PMS assay; assay type: functional, cell-based; conditions: MV4-11, 72 h; outline: as §3
[10] = Stability in human liver microsomes assessed as drug degradation at 1 uM measured within 30 mins in presence of NADPH by LC-MS/MS analysis; assay type: ADME, Microsome; conditions: read-out: Drug degradation; outline: as §1

Row | Structure (SMILES) | IC50 [2] [nM] | also measured
1 | CCCc1ccc(OCC(=O)N(CCNC(=O)c2cccnc2)C(C)C)cc1 | – | inhibition [1]: 30.8%
2 | CCCc1ccc(OCC(=O)N(CC(=O)NCc2cccnc2)C(C)C)cc1 | – | inhibition [1]: 1.16%
3 | CCCc1ccc(OCC(=O)N(CC(=O)Nc2ccc(C(F)(F)F)cc2)C(C)C)cc1 | 922 | –
4 | CCCc1ccc(OCC(=O)N(CCNC(=O)Nc2cccnc2)C(C)C)cc1 | – | inhibition [1]: 13.8%
5 | CCCc1ccc(OCC(=O)N(CC(=O)Nc2nncs2)C(C)C)cc1 | 3860 | –
6 | CCCc1ccc(OCC(=O)N(CC(=O)Nc2ccccn2)C(C)C)cc1 | 836 | –
7 | CCCc1ccc(OCC(=O)N(CC(=O)Nc2ccc(OC)cc2)C(C)C)cc1 | 952 | –
8 | CCCc1ccc(OCC(=O)N(CCNC(=O)NCc2cccnc2)C(C)C)cc1 | – | inhibition [1]: 38.7%
9 | CC(C)N(CC(=O)Nc1ccnnc1)C(=O)COc1ccc(C(F)(F)F)cc1 | 952 | –
10 | CCCc1ccc(OCC(=O)N(CC(=O)Nc2cccnc2)C(C)C)cc1 | 1680 | inhibition [1]: 58.2%; Stability [3]: Stable
11 | CCCc1ccc(OCC(=O)N(CCC(=O)NCc2cccnc2)C(C)C)cc1 | – | inhibition [1]: 12.7%
12 | CCCc1ccc(OCC(=O)N(CC(=O)Nc2ccon2)C(C)C)cc1 | 2010 | –
13 | CCCc1ccc(OCC(=O)N(CC(=O)Nc2ccc3ccccc3c2)C(C)C)cc1 | 5910 | –
14 | CC(C)N(CC(=O)Nc1ccnnc1)C(=O)COc1ccc(CCO)cc1 | 968 | –
15 | COC(=O)Cc1ccc(OCC(=O)N(CC(=O)Nc2ccnnc2)C(C)C)cc1 | 1560 | –
16 | CCCc1ccc(OCC(=O)N(CC(=O)Nc2cccc(OC)c2)C(C)C)cc1 | 2000 | –
17 | CCCc1ccc(OCC(=O)N(CC(=O)Nc2ccc(OC)c(OC)c2)C(C)C)cc1 | 4730 | –
18 | CCCc1ccc(OCC(=O)N(CC(=O)Nc2nc3ccc(OC)cc3s2)C(C)C)cc1 | 1110 | –
19 | CCCc1ccc(OCC(=O)N(CC(=O)Nc2ccc(F)cc2)C(C)C)cc1 | 1200 | –
20 | CCCc1ccc(OCC(=O)N(CCC(=O)Nc2cccnc2)C(C)C)cc1 | – | inhibition [1]: 15.5%
21 | CCCc1ccc(OCC(=O)N(CC(=O)Nc2ccccc2OC)C(C)C)cc1 | > 10000 | –

More lines, in order of falling IC50 [2], values ahead:

Row | IC50 [2] [nM] | Structure (SMILES) | also measured
22 | 579 | COc1ccc(OCC(=O)N(CC(=O)Nc2ccnnc2)C(C)C)cc1 | –
23 | 481 | Cc1ccc(OCC(=O)N(CC(=O)Nc2ccnnc2)C(C)C)cc1 | –
24 | 405 | CC(C)N(CC(=O)Nc1ccnnc1)C(=O)COc1ccc(Br)cc1 | –
25 | 395 | CCCc1ccc(OCC(=O)N(CC(=O)Nc2cnccn2)C(C)C)cc1 | –
26 | 361 | CCCc1ccc(OCC(=O)N(CC(=O)Nc2ccc(C#N)cc2)C(C)C)cc1 | –
27 | 280 | CCCc1ccc(OCC(=O)N(CC(=O)Nc2cncnc2)C(C)C)cc1 | –
28 | 259 | CCOc1ccc(OCC(=O)N(CC(=O)Nc2ccnnc2)C(C)C)cc1 | –
29 | 243 | CCc1ccc(OCC(=O)N(CC(=O)Nc2ccnnc2)C(C)C)cc1 | –
30 | 230 | CCCc1ccc(OCC(=O)N(CC(=O)Nc2ccc(S(C)(=O)=O)cc2)C(C)C)cc1 | IC50 [4]: > 10000 nM; IC50 [5]: 2870 nM; IC50 [6]: 2470 nM; IC50 [7]: > 20000 nM; IC50 [8]: > 20000 nM; IC50 [9]: > 20000 nM
31 | 118 | CC(C)Cc1ccc(OCC(=O)N(CC(=O)Nc2ccnnc2)C(C)C)cc1 | –
32 | 100 | CCCc1ccc(OCC(=O)N(CC(=O)Nc2ccncc2)C(C)C)cc1 | –
33 | 92 | CCCc1ccc(OCC(=O)N(Cc2nc(-c3cccnc3)no2)C(C)C)cc1 | inhibition [1]: 80.2%; metabolised at 0.5 h, 1 µM [10]: > 50%; IC50 [4]: > 10000 nM; IC50 [5]: 2950 nM; IC50 [6]: 3350 nM; IC50 [7]: > 20000 nM; IC50 [8]: > 20000 nM; IC50 [9]: > 20000 nM
34 | 89 | CCCc1ccc(OCC(=O)N(CC(=O)Nc2ccnnc2)C(C)C)cc1 | –
35 | 64 | CCCCCc1ccc(OCC(=O)N(CC(=O)Nc2ccnnc2)C(C)C)cc1 | –
36 | 49 | CCCCc1ccc(OCC(=O)N(CC(=O)Nc2ccnnc2)C(C)C)cc1 | Stability [3]: Stable; IC50 [4]: > 10000 nM; IC50 [5]: 3910 nM; IC50 [6]: 4620 nM; IC50 [7]: > 20000 nM; IC50 [8]: > 20000 nM; IC50 [9]: > 20000 nM
